Sampled rows, rich in hits. Any-hit rate of the full collection: about 3.5%.
MrgX1 allo act: allosterically activates human MrgX1 receptor signaling. Q96LB2. MrgX1-HEK293, Fluo-4 calcium flux, FDSS; hits give high values. B-score at 10 µM. hit rate 0.63% among 310,000. AID 588675;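 active = plate-corrected calcium response at least 3 library SD above typical, normal starting fluorescence, not activating the receptor alone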;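 also: compound read alongside a low EC10 to EC30 dose of BAM8-22 agonist; peak minus trough fluorescence over baseline measured at the second addition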
Target sequence (Q96LB2 whole entry, looked up): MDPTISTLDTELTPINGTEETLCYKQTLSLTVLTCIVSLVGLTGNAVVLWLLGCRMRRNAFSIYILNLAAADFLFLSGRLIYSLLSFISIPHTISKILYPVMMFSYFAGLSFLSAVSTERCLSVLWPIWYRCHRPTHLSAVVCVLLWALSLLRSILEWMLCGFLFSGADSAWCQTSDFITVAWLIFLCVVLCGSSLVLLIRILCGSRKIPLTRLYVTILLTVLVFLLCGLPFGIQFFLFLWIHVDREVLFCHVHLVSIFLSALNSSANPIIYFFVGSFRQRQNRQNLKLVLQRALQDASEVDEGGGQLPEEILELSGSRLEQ
RGS4 pot: potentiators or activators of RGS4. HEK293 M3R/inducible RGS4, carbachol calcium flux Fluo4; hits give low values. B-score at 10 µM. hit rate 0.92% among 310,000. AID 463111;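 active = B-score of the integrated calcium signal more than 4 SD below the library mean, with starting fluorescence not abnormally high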;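 also: negative B-score means reduced calcium response which marks RGS4 activation or potentiation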
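System – HEK293 FlpIn-TREx cells, stable M3R, doxycycline-inducible RGS4 · Reagent – ECmax carbachol challenge · Times – compound preincubation 20 min at room temperature before agonist · Technique – Fluo4 fluorescence kinetic imaging of calcium · Measure – B score of integrated Fluo4 ratio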
RGS4 inh: human RGS4 inhibition. P49798. HEK293 M3R/RGS4 inducible, Fluo-4 calcium flux; hits give high values; triggered by carbachol at its EC20. B-score at 10 µM. hit rate 0.45% among 310,000. AID 463165;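 active = B-score, a plate-corrected calcium signal, over three deviations above library mean, with baseline fluorescence within five deviations of library mean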;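 also: RGS4 expression induced by doxycycline in cells with stable M3 receptor; B-score is computed from the integrated fluorescence ratio over baseline after carbachol; higher B-score means a larger calcium signal and so more RGS4 inhibition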
MrgX1 ag: human MrgX1 receptor agonism, primary screen; Q96LB2; MrgX1-HEK293 cells, Fluo-4 calcium fluorescence, agonist mode; hits give high values; hit rate 0.44% among 310,000; B-score at 10 µM;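 active = calcium response B-score plate-corrected fluorescence ratio at least 3 library SD, with starting fluorescence B-score inside 5 SD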
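System: HEK293 cells stably expressing human MrgX1 receptor; Dosing: test compound in the initial addition of three; Schedule: overnight plating, then 30 min 37 °C plus 30 min room-temperature dye loading; Detection: kinetic calcium dye fluorescence, Fluo-4 NW; Controls: per-plate positive and negative controls for Z′ factor.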
MrgX1 antagonist: antagonists of human MrgX1 receptor. MRGX1-HEK293 calcium flux, Fluo-4, BAM8-22 antagonism; hits give low values. B-score at 10 µM. hit rate 1.3% among 310,000. AID 588676;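 active = calcium-response B-score plate-corrected more than 3 library SD below zero, starting fluorescence within 5 deviations, no agonist response on first addition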;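 also: peak minus trough fluorescence over baseline after final BAM8-22 challenge near maximal dose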
Hits are given with their value; . = inactive; / = no result given.

SMILES | MrgX1 allo act | RGS4 pot | RGS4 inh | MrgX1 ag | MrgX1 antagonist
CCCC(=O)Nc1nnc(SCC(=O)NCc2ccco2)s1 | . | . | . | . | .
CCCCCC(=O)NNC(=S)NC(=O)c1ccc([N+](=O)[O-])cc1 | . | . | . | 61 | .
Cn1c(O)c(/C=N/NC(=O)c2cc3ccccc3cc2O)c2ccccc21 | . | -7.6 | . | 50 | .
CS(=O)(=O)c1ccc2nc(NC(=O)C3=NN(c4ccccc4)C(=O)CC3)sc2c1 | . | . | . | . | .
CN(C)c1ccc(/C=N/NC(=O)CN2CCCCC2)cc1Br | . | . | . | . | .
Cn1c2ccccc2c2cc(/C=N/NC(=O)c3cc(O)ccc3O)ccc21 | . | -9.04 | . | . | .
CCN(CCNCC(O)COCc1ccc(Cl)cc1)c1cccc(C)c1 (configuration not stated) | . | . | . | . | .
COc1cccc(C2C3=C(N=c4s/c(=C\c5ccc(OCC(=O)O)cc5)c(=O)n42)c2ccccc2CC3)c1 (configuration not stated) | . | -8.4 | . | . | -7.5
CCc1ccc(Nc2n[n+](-c3ccccc3)c(-c3ccc(N(CC)CC)cc3)s2)cc1 | . | . | . | 44.7 | .
CC(=O)c1ccc(OCc2cc(C(=O)NC(C)CCn3cccn3)no2)cc1 (configuration not stated) | . | . | . | . | .
Cc1c(C(=O)OCC(=O)N2C(C)CCCC2C)oc2ccccc12 (configuration not stated) | . | . | . | . | .
CN1CCN(C2=C(Cl)C(=O)C(c3cnc(N4CCCCC4)s3)=C(Cl)C2=O)CC1 | . | -7.1 | . | . | .
COCCNC(=O)C(=O)N/N=C(\C)CC(=O)Nc1ccc(Cl)cc1Cl | . | . | . | . | -6.41
CC(C)CN(C(=O)COC(=O)c1ccc2c(c1)OCO2)c1c(N)n(Cc2ccccc2)c(=O)[nH]c1=O | . | . | . | . | .
O=c1c2ccccc2nc(-c2ccco2)n1CCc1ccc(O)cc1 | . | . | . | . | .
O=C(CN1C(=O)S/C(=C\c2cc(Cl)c(O)c(Cl)c2)C1=O)Nc1ccccc1 | . | . | . | 27 | .
FC(F)(F)Oc1ccc(Nc2nc(N3CCOCC3)nc(N3CCOCC3)n2)cc1 | . | . | . | . | .
S=C1N(c2ccccc2)C(c2ccc(Cl)cc2)N2CCCN12 (configuration not stated) | . | -7.2 | . | . | .
CC1CCCCN1C(=O)c1c([N+](=O)[O-])cnn1C (configuration not stated) | . | . | . | . | -9.2
C=CCN1C(=O)S/C(=C/c2ccc(Sc3nc4ccccc4[nH]3)o2)C1=O | . | . | . | . | -6.8
O=C(CCc1nc2ccccc2c(=O)[nH]1)N1CCCc2ccccc21 | . | . | . | . | .
COC(=O)c1cccc(Cn2nc(C)c([N+](=O)[O-])c2C)c1 | . | . | . | . | -6.6
CCC(=O)Nc1ccc(N2CCN(S(C)(=O)=O)CC2)cc1 | . | . | . | . | .
COc1ccccc1CNC(=O)c1ccc(CS(=O)(=O)c2ccc(C)cc2)o1 | . | . | . | . | .
O=[N+]([O-])c1ccccc1N/N=C/c1c[nH]c2ccccc12 | . | . | . | . | .
SMILES | MrgX1 allo act | RGS4 pot | RGS4 inh | MrgX1 ag | MrgX1 antagonist
C[C@H](NC(=O)c1nc[nH]c1C(=O)N[C@@H](Cc1ccccc1)C(=O)OC(C)(C)C)C(=O)OCc1ccccc1 | . | . | . | . | .
O=C(C1CCC(C(=O)N2CCc3ccccc32)CC1)N1CCc2ccccc21 (configuration not stated) | . | . | . | . | .
Cc1ccsc1/C=c1\sc2ncnn2c1=O | 6.58 | . | . | . | .
O=C(Nc1ccccc1C(=O)O)c1cccc(NC(=O)c2ccccc2Cl)c1 | . | -7 | . | . | .
CCOc1ccc(NC(=O)CN(C)C(=O)CC2OC(=O)c3ccccc32)cc1OCC (configuration not stated) | . | . | . | . | .
Cc1ccc(S(=O)(=O)N2[C@@H](c3ccccc3F)C(C(=O)O)=CC[C@H]2c2ccc(C(C)C)cc2)cc1 | . | / | / | . | .
COc1cc(/C=C(\C#N)C(=O)NC2CCCCC2)ccc1OCc1ccc(C(=O)O)cc1 | 7.62 | . | . | . | .
Cc1ccc(OCCn2c(=O)n(C)c3ccccc32)cc1 | . | -7.2 | . | . | .
CCOC(=O)C(C(=O)OCC)C(C(=O)OCC)N1CCOCC1 (configuration not stated) | . | . | . | 31.3 | .
